Measured values published in publication PMC10694828 (RSC Advances, 2023).

Tests used:
MAO-B [1] = target: T1, MAO-B (Homo sapiens, UniProt P27338); assay: Enzyme kinetics of MAO-B inhibition; type: biochemical; settings: for Inhibition type for MAO-B: Lineweaver–Burk plots
T1 sequence (P27338 1-520): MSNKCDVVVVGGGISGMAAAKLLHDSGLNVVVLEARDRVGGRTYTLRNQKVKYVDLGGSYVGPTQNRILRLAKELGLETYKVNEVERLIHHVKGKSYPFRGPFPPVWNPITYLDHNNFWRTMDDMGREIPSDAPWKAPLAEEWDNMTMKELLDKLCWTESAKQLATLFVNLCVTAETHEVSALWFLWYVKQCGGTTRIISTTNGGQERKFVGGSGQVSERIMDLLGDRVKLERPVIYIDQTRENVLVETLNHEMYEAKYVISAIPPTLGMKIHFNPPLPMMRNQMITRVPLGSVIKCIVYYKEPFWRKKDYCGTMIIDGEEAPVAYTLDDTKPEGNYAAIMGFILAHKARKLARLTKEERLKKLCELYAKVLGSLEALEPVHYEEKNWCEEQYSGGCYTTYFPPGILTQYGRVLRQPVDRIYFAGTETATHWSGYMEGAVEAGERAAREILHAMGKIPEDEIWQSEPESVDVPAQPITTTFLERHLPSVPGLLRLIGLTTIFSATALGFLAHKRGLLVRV
Method in brief: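 Recombinant human MAO-B. Activity was followed continuously by absorbance at 250 nm with benzylamine as substrate at five concentrations (0.0375–0.60 […]). Three inhibitor concentrations were tested against each substrate level. The inhibition pattern and Ki came from Lineweaver–Burk plots and from secondary plots of slope versus inhibitor concentration.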

MAO-B [2] = target: T1, MAO-B; assay: MAO-B inhibition, continuous assay with benzylamine; type: biochemical; settings: for SI (selectivity index for MAO-B compared to MAO-A): (IC50 of MAO-A)/(IC50 of MAO-B); for remaining activity at 10 µM: read-out: Residual activity at 10 μM (%) MAO-B
recombinant human MAO-A = target: T2, recombinant human MAO-A (Homo sapiens, UniProt P21397); assay: MAO-A inhibition, continuous assay with kynuramine; type: biochemical; settings: for remaining activity at 10 µM: read-out: Residual activity at 10 μM (%) MAO-A
T2 sequence (P21397 1-527): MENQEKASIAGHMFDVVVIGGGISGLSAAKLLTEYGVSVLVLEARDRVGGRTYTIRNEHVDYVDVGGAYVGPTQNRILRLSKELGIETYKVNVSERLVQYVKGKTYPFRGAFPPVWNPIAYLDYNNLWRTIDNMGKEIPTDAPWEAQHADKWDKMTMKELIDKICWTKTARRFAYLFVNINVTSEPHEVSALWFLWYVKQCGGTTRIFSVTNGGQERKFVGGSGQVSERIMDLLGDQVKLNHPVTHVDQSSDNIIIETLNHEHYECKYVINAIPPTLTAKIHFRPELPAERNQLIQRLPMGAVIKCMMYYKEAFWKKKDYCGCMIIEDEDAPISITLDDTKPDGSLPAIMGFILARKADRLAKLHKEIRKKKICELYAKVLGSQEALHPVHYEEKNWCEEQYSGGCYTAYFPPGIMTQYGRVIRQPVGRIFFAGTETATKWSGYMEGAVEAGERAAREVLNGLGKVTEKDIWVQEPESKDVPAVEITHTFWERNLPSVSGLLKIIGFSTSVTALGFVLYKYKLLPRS

PAMPA for BBB permeation = type: in vitro ADME; settings: for Papp: PAMPA; for Experimental Pe / Prediction (CNS permeation): PAMPA-BBB
Method in brief: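 Passive BBB permeation by PAMPA on a filter membrane with 0.45 micron pores, 125 microns thick. Drug concentrations in donor, receiver and reference wells were measured by UV spectroscopy. Pe (10−6 cm s−1) was calculated as […]. Pe > 4.00 was classed CNS+ (high permeation).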

MAO-B [3] = target: T1, MAO-B; assay: Reversibility of MAO-B inhibition by dialysis; type: biochemical; settings: for Reversibility of MAO-B inhibition: dialysis; for Relative MAO-B activity, undialyzed (AU) / Relative MAO-B activity, dialyzed (AD): ~2.0 times IC50, 30 min preincubation; for Relative MAO-B activity, dialyzed (AD): dialyzed 6 h with two buffer changes

SMILES	Ki (MAO-B [1])	Inhibition type for MAO-B (MAO-B [1])	IC50 (MAO-B [2])	SI (selectivity index for MAO-B compared to MAO-A) (MAO-B [2])	remaining activity at 10 µM (MAO-B [2])	IC50 (recombinant human MAO-A)	remaining activity at 10 µM (recombinant human MAO-A)	Papp (PAMPA for BBB permeation)	Experimental Pe (PAMPA for BBB permeation)	Reversibility of MAO-B inhibition (MAO-B [3])	Relative MAO-B activity, undialyzed (AU) (MAO-B [3])	Relative MAO-B activity, dialyzed (AD) (MAO-B [3])	Prediction (CNS permeation) (PAMPA for BBB permeation)
O=C1Nc2ccc(F)cc2C1=NN=Cc1ccc(OCc2ccccc2)cc1 [ISB3]			13900 ± 204 nM	>2.87	59.6 ± 1.11%	> 40000 nM	74.5 ± 0.95%						
O=C1Nc2ccccc2C1=NN=Cc1cccc(OCc2ccccc2)c1 [ISBB1]			540 ± 29 nM	2.91	1.99 ± 0.86%	1570 ± 48 nM	4.84 ± 1.61%						
O=C1Nc2ccc(Br)cc2C1=NN=Cc1ccc(OCc2cccc(F)c2)cc1 [ISFB2]			16000 ± 308 nM	>2.49	57.6 ± 1.1%	> 40000 nM	88.5 ± 1.38%						

Now those with a lower IC50 (MAO-B [2]), led by results:

Ki (MAO-B [1])	Inhibition type for MAO-B (MAO-B [1])	IC50 (MAO-B [2])	SI (selectivity index for MAO-B compared to MAO-A) (MAO-B [2])	remaining activity at 10 µM (MAO-B [2])	IC50 (recombinant human MAO-A)	remaining activity at 10 µM (recombinant human MAO-A)	Papp (PAMPA for BBB permeation)	Experimental Pe (PAMPA for BBB permeation)	Reversibility of MAO-B inhibition (MAO-B [3])	Relative MAO-B activity, undialyzed (AU) (MAO-B [3])	Relative MAO-B activity, dialyzed (AD) (MAO-B [3])	SMILES	Prediction (CNS permeation) (PAMPA for BBB permeation)
69 ± 25 nM	competitive	135 ± 2 nM		-3.03 ± 0.24%	678 ± 6 nM	4.17 ± 0.32%	4.09 ± 0.24 ×10⁻⁶ cm/s	higher than 4.0 ×10^−6 cm s^−1	reversible	31.42%	79.32%	O=C1Nc2ccccc2/C1=N/N=Cc1ccc(OCc2cccc(F)c2)cc1 [ISFB1, (3Z)-3-((4-((3-fluorobenzyl)oxy)benzylidene)hydrazineylidene)indolin-2-one]	CNS+ (Pe (10^−6 cm s^−1) > 4.00: CNS+ (high permeation))
55 ± 10 nM	competitive	124 ± 7 nM	55.03	-8.77 ± 0.14%	6824 ± 49 nM	38.78 ± 0.25%	4.93 ± 0.13 ×10⁻⁶ cm/s	higher than 4.0 ×10^−6 cm s^−1	reversible	31.61%	83.77%	O=C1Nc2ccccc2/C1=N/N=Cc1ccc(OCc2ccccc2)cc1 [ISB1, (3Z)-3-((4-(benzyloxy)benzylidene)hydrazineylidene)indolin-2-one]	CNS+ (Pe (10^−6 cm s^−1) > 4.00: CNS+ (high permeation))
